pEC50, pKi: −log10 of the molar value.
Columns and labels:
[1] = target: T1, 5-hydroxytryptamine receptor 1A (Homo sapiens, UniProt P08908); assay: Displacement of [3H]DPAT from human 5HT1A receptor
T1 sequence (P08908 whole entry): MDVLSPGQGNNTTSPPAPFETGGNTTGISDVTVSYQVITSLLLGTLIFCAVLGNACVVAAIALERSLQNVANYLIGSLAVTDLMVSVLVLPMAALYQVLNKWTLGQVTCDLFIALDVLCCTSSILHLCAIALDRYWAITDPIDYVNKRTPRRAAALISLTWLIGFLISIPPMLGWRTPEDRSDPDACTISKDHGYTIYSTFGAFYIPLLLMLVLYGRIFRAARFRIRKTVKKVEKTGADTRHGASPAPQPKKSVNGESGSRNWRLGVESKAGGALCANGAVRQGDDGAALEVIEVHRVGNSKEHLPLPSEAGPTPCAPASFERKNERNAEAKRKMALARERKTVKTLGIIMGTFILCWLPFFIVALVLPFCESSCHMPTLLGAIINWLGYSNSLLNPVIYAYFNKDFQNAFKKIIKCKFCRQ
Summary of the method: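 Radioligand binding in vitro using cell lines expressing the human 5-HT1A receptor. Values are mean ± SEM of at least three determinations.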

[2] = target: T1, 5-hydroxytryptamine receptor 1A; assay: Antagonist activity at human 5HT1A expressed in mouse LM(tK-) cells assessed as inhibition of 5-HT-stimulated [35S]GTP-gamma-S binding; assay type: functional, cell-based
Summary of the method: (§1)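 [35S]GTPγS binding in mouse LM(tk−) cells expressing the human 5-HT1A receptor, with binding stimulated by 300 nM 5-HT. Ki was calculated from inhibition of that stimulation. Maximal inhibition was expressed as a percentage of the stimulation produced by a maximal 5-HT concentration. Where Ki could not be obtained, inhibition was read at the highest accurately testable compound concentration.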

[3] = target: T2, 5-hydroxytryptamine receptor 1A (Homo sapiens) (UniProt P08908); assay: Antagonist activity at human 5HT1A expressed in mouse LM(tK-) cells assessed as maximal inhibition of 5-HT-stimulated [35S]GTPgammaS binding; assay type: functional, cell-based; design: scale not given: the % may be the effect or the level left
T2 sequence (whole entry): T1 sequence (P08908 whole entry)

[4] = target: T2, 5-hydroxytryptamine receptor 1A (Homo sapiens); assay: Antagonist activity at human 5HT1A expressed in mouse LM(tK-) cells assessed as inhibition of 5-HT-stimulated [35S]GTP-gamma-S binding at 10 uM; assay type: functional, cell-based; design: scale not given: the % may be the effect or the level left
Summary of the method: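 Human 5-HT1A receptor expressed in mouse LM(tk-) cells. [35S]GTPγS binding was stimulated with 300 nM 5-HT, and inhibition was measured at a single compound concentration, the highest that could be accurately tested.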

Rattus norvegicus [5] = assay: Blockade of 8-OH-DPAT-induced increase in serum corticosterone level in male Spargue-Dawley rat at 1.0 mg/kg, sc; assay type: functional; details: route subcutaneous
Summary of the method: (§2)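 Male Sprague–Dawley rats received compound sc at 0.03–1.0 mg/kg, 15 min before 0.3 mg/kg sc 8-OH-DPAT. Rats were killed 1 h after the agonist. Serum corticosterone was measured with a 3H-corticosterone kit. Results are mean and standard error, n = 5 rats per group, with percent antagonism of the 8-OH-DPAT-induced rise.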

Rattus norvegicus [6] = assay: Blockade of 8-OH-DPAT-induced increase in serum corticosterone level in Spargue-Dawley rat at 0.1 mg/kg, sc; assay type: functional; details: route subcutaneous; summary of the method: as §2
Rattus norvegicus [7] = assay: Blockade of 8-OH-DPAT-induced increase in serum corticosterone level in Spargue-Dawley rat at 0.03 mg/kg, sc; assay type: functional; details: route subcutaneous; summary of the method: as §2
[8] = target: Beta-2 adrenergic receptor (Homo sapiens, UniProt P07550); assay: Binding affinity at human adrenergic beta2 receptor
Sequence of Beta-2 adrenergic receptor (P07550 whole entry): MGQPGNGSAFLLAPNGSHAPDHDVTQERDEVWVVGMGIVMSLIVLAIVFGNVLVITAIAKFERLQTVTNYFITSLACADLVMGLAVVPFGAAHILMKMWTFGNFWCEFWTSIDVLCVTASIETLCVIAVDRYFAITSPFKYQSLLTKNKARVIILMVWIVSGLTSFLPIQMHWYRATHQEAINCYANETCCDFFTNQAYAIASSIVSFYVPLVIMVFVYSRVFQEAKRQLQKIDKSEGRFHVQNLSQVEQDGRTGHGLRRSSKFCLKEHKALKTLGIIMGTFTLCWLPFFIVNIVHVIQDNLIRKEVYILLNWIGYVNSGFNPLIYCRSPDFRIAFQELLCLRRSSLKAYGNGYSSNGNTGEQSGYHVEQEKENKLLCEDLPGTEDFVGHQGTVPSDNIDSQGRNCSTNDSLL

Rattus norvegicus [9] = assay: Blockade of 8-OH-DPAT-induced increase in serum corticosterone level in Spargue-Dawley rat at 0.3 mg/kg, sc; assay type: functional; details: route subcutaneous; summary of the method: as §2
Rattus norvegicus [10] = assay: Blockade of 8-OH-DPAT-induced increase in serum corticosterone level in sc dosed Spargue-Dawley rat; assay type: functional; summary of the method: as §2
[11] = target: Beta-1 adrenergic receptor (Homo sapiens, UniProt P08588); assay: Binding affinity at human adrenergic beta-1 receptor
Sequence of Beta-1 adrenergic receptor (P08588 whole entry): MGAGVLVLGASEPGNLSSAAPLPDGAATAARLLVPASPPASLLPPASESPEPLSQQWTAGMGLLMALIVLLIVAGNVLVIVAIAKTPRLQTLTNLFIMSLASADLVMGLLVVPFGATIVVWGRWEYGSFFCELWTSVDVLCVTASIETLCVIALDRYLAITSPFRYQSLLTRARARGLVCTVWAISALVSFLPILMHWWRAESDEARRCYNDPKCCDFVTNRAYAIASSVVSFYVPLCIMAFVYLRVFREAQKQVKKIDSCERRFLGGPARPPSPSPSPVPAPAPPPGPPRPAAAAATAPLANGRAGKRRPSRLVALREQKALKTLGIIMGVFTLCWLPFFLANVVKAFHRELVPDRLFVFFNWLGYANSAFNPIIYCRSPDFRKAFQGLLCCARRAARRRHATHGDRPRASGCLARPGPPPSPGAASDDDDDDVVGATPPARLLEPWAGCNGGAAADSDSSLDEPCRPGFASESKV

[12] = target: T1, 5-hydroxytryptamine receptor 1A; assay: Antagonist activity at human 5HT1A expressed in mouse LM(tK-) cells assessed as 5-HT-stimulated [35S]GTPgammaS binding; assay type: functional, cell-based; summary of the method: as §1
[13] = target: T2, 5-hydroxytryptamine receptor 1A (Homo sapiens); assay: Antagonist activity at human 5HT1A expressed in mouse LM(tK-) cells assessed as maximal 5-HT-stimulated [35S]GTPgammaS binding relative to 5HT; assay type: functional, cell-based

Structure (SMILES): OC(CNC1CCCCC1)COc1ccc2[nH]ccc2c1 (configuration not stated)
- pKi [1]: < 5.52

Structure (SMILES): OC(CNC1CCCCC1)COc1cccc2[nH]ccc12 (configuration not stated)
- pKi [2]: 8.01
- pKi [1]: 8.45
- Activity [3]: 9.88%

Structure (SMILES): COC(CNC12CC3CC(CC(C3)C1)C2)COc1cccc2[nH]ccc12 (configuration not stated)
- pKi [1]: 7.49
- Activity [4]: 28.9%

Structure (SMILES): OC(CNC12CC3CC(CC(C3)C1)C2)COc1cccc2[nH]ccc12 (configuration not stated)
- pKi [2]: 8.11
- pKi [1]: 8.03
- Activity [3]: 6.56%

Structure (SMILES): COC(CNC1CCCCC1)COc1cccc2[nH]ccc12 (configuration not stated)
- pKi [1]: 7.39
- Activity [4]: 36.2%

Structure (SMILES): OC(CCOc1cccc2[nH]ccc12)CNC12CC3CC(CC(C3)C1)C2 (configuration not stated)
- pKi [1]: 6.26

Structure (SMILES): O[C@@H](CNC1CCCCC1)COc1cccc2[nH]ccc12
- pKi [2]: 8.18
- pKi [1]: 8.88
- Activity (Rattus norvegicus [5]): 92%
- Activity (Rattus norvegicus [6]): 26%
- Activity (Rattus norvegicus [7]): 13%
- pKi [8]: 8.43
- Activity (Rattus norvegicus [9]): 53%
- ED50 (Rattus norvegicus [10]): 2.5 mg/kg
- pKi [11]: 8.63
- Activity [3]: 7.52%

Structure (SMILES): c1cc(OCCCNC2CCCCC2)c2cc[nH]c2c1
- pKi [1]: 7.11
- Activity [4]: 31.3%

Structure (SMILES): OC(CCNC12CC3CC(CC(C3)C1)C2)COc1cccc2[nH]ccc12 (configuration not stated)
- pEC50 [12]: 6.07
- pKi [1]: 7.12
- Emax [13]: 51.8%

Structure (SMILES): O[C@H](CNC1CCCCC1)COc1cccc2[nH]ccc12
- pKi [2]: 7.29
- pKi [1]: 7.58
- Activity [3]: 8.87%

Structure (SMILES): C[C@](O)(CNC1CCCCC1)COc1cccc2[nH]ccc12
- pKi [1]: 5.84

Structure (SMILES): OC(CCOc1cccc2[nH]ccc12)CNC1CCCCC1 (configuration not stated)
- pKi [1]: 6.06

Structure (SMILES): C[C@](O)(CNC12CC3CC(CC(C3)C1)C2)COc1cccc2[nH]ccc12
- pKi [1]: 6.06

Structure (SMILES): OC(CNC12CC3CC(CC(C3)C1)C2)COc1ccc2[nH]ccc2c1 (configuration not stated)
- pKi [1]: 6.08

Structure (SMILES): c1cc(OCCCNC2CCCC2)c2cc[nH]c2c1
- pKi [2]: 6.63
- pKi [1]: 7.03
- Activity [3]: 24.8%

Structure (SMILES): OC(CNC1CCCCCC1)COc1cccc2[nH]ccc12 (configuration not stated)
- pKi [2]: 7.95
- pKi [1]: 8.17
- Activity [3]: 8.9%

Structure (SMILES): OC(CCNC1CCCCC1)COc1cccc2[nH]ccc12 (configuration not stated)
- pEC50 [12]: 6.40
- pKi [1]: 6.90
- Emax [13]: 45.6%

Structure (SMILES): CC(C)NCC(O)CCOc1cccc2[nH]ccc12 (configuration not stated)
- pKi [1]: 5.75

Structure (SMILES): CC(C)NCC(O)COc1cccc2[nH]ccc12 (configuration not stated)
- Activity [3]: 9.76%

Structure (SMILES): O[C@@H](CNC12CC3CC(CC(C3)C1)C2)COc1cccc2[nH]ccc12
- pKi [2]: 8.33
- pKi [1]: 8.41
- pKi [8]: 8.18
- pKi [11]: 8.10
- Activity [3]: 6.38%

Structure (SMILES): O[C@H](CNC12CC3CC(CC(C3)C1)C2)COc1cccc2[nH]ccc12
- pKi [2]: 7.52
- pKi [1]: 7.74
- Activity [3]: 3.15%

Structure (SMILES): O[C@@H](CNC1C2CC3CC(C2)CC1C3)COc1cccc2[nH]ccc12 (some centres not stated)
- pKi [2]: 7.62
- pKi [1]: 7.95
- Activity [3]: 8.75%

Structure (SMILES): CCC(CC)NCC(O)COc1cccc2[nH]ccc12 (configuration not stated)
- pKi [2]: 7.30
- pKi [1]: 7.54
- Activity [3]: 4.74%

Structure (SMILES): OC(CNC1CCCC1)COc1cccc2[nH]ccc12 (configuration not stated)
- pKi [2]: 7.45
- pKi [1]: 7.97
- Activity [3]: 11.8%
